Reference: ChEMBL document CHEMBL4732244, “A new class of α-ketoamide derivatives with potent anticancer and anti-SARS-CoV-2 activities” (Eur J Med Chem, 2021)

What was measured:
[1] = tested on: RPMI-8226; test: Anticancer activity against human RPMI8226 cells assessed as cell viability measured after 72 hrs by MTT assay; format: functional, cell-based; conditions: RPMI-8226, 72 h
Procedure, shortened: (§1)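 MTS growth assay after 72 h compound exposure. RPMI8226 (1×10^4/well), THP-1 and Ramos (5×10^4/well) were cultured in RPMI 1640 with 10% FBS. MGC-803, HeLa and SW480 (5×10^3/well) were cultured in DMEM with 10% FBS. All at 37 °C, 5% CO2. MTS was added for 3 h at 37 °C and OD read at 490 nm. IC50 from 7 concentrations; triplicate wells, three independent experiments.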

[2] = tested on: THP-1; test: Anticancer activity against human THP-1 cells assessed as cell viability measured after 72 hrs by MTT assay; format: functional, cell-based; conditions: THP-1, 72 h; procedure, shortened: as §1
[3] = tested on: Ramos; test: Anticancer activity against human Ramos cells assessed as cell viability measured after 72 hrs by MTT assay; format: functional, cell-based; procedure, shortened: as §1
[4] = tested on: SW480; test: Anticancer activity against human SW480 cells assessed as cell viability measured after 72 hrs by MTT assay; format: functional, cell-based; conditions: SW480, 72 h; procedure, shortened: as §1
[5] = tested on: HeLa; test: Anticancer activity against human HeLa cells assessed as cell viability measured after 72 hrs by MTT assay; format: functional, cell-based; procedure, shortened: as §1
[6] = tested on: MGC-803; test: Anticancer activity against human MGC-803 cells assessed as cell viability measured after 72 hrs by MTT assay; format: functional, cell-based; conditions: MGC-803, 72 h; procedure, shortened: as §1
[7] = Cytotoxicity in African green monkey Vero E6 cells assessed as reduction in cell viability after 48 hrs by Celltiter Glo luminescent assay; format: cell-based; conditions: chlorocebus aethiops, vero e6, 48 h
Procedure, shortened: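 CellTiter-Glo viability: Vero E6 cells at 2 × 10^4 cells/well were exposed to serially diluted compound for 48 h. Luminescence was read 10 min after substrate addition. CC50 was derived by curve fitting.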

[8] = tested on: SARS-CoV-2; test: Antiviral activity against SARS coronavirus 2 infected in Vero E6 cells assessed as plague reduction measured after 1 hr; format: functional, organism-based; conditions: Severe acute respiratory syndrome coronavirus 2, Vero C1008, 1 h

Structure (SMILES): COc1ccc(C[C@H](NC(=O)[C@H](C)NC(=O)c2ccc(-c3ccc(C(C)=O)cc3)o2)C(=O)N[C@@H](CC(C)C)C(=O)C(=O)Nc2ccccc2)cc1
- IC50 [1]: 475 nM
- IC50 [2]: 475 nM
- IC50 [3]: 428 nM
- IC50 [4]: 2000 nM
- IC50 [5]: 3200 nM
- IC50 [6]: 1160 nM

Structure (SMILES): CC(=O)c1cccc(NC(=O)C(=O)[C@H](CC(C)C)NC(=O)[C@H](Cc2c[nH]c3ccccc23)NC(=O)[C@H](CC(C)C)NC(=O)OCc2ccccc2)c1
- IC50 [1]: 91 nM
- IC50 [2]: 78.1 nM
- IC50 [3]: 38.4 nM
- IC50 [4]: 94.2 nM
- IC50 [6]: 88.8 nM

Structure (SMILES): CCc1cccc(NC(=O)C(=O)[C@H](CC(C)C)NC(=O)[C@H](CC(C)C)NC(=O)[C@H](CC(C)C)NC(=O)OCc2ccccc2)c1
- IC50 [1]: 40.4 nM
- IC50 [2]: 71.1 nM
- IC50 [3]: 45.7 nM
- IC50 [4]: 82.9 nM
- IC50 [5]: 212 nM
- IC50 [6]: 78.5 nM

Structure (SMILES): COc1ccc(C[C@H](NC(=O)[C@H](C)NC(=O)c2ccc(-c3ccccc3)cc2)C(=O)N[C@@H](CC(C)C)C(=O)C(=O)Nc2ccccc2)cc1
- IC50 [1]: 455 nM
- IC50 [2]: 568 nM
- IC50 [3]: 464 nM
- IC50 [4]: 2440 nM
- IC50 [5]: 8700 nM
- IC50 [6]: 2020 nM

Structure (SMILES): COc1ccc(C[C@H](NC(=O)[C@H](C)NC(=O)CN2CCOCC2)C(=O)N[C@@H](Cc2ccccc2)C(=O)C(=O)Nc2ccccc2)cc1
- Activity [7]: Non-Toxic
- EC50 [8]: 1280 nM

Structure (SMILES): COc1cc(NC(=O)C(=O)[C@H](CC(C)C)NC(=O)[C@H](CC(C)C)NC(=O)[C@H](CC(C)C)NC(=O)OCc2ccccc2)cc(OC)c1
- IC50 [1]: 37.6 nM
- IC50 [2]: 70.7 nM
- IC50 [3]: 26.9 nM
- IC50 [4]: 72.5 nM
- IC50 [5]: 120 nM
- IC50 [6]: 68.5 nM

Structure (SMILES): CC(C)C[C@H](NC(=O)OCc1ccccc1)C(=O)N[C@@H](CC(C)C)C(=O)N[C@@H](CC(C)C)C(=O)C(=O)Nc1ccccc1
- IC50 [1]: 67.8 nM
- IC50 [2]: 88.1 nM
- IC50 [3]: 53.6 nM
- IC50 [4]: 106 nM
- IC50 [5]: 288 nM
- IC50 [6]: 119 nM
